This is an account of results in PubChem BioAssay.

SMILES strings stand for the structures. Active and inactive are the calls of the source.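 How the source made its calls, unless noted: active means inhibition at or above 50% at 10 µM; inactive means inhibition below 50%.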

Experiment [1] in a line: inhibitors of TNFa-induced NFkB p65 translocation, primary screen, imaging, HUVEC, MLSMR starter and 10KST1 sets (AID 438;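 active means inhibition above 20% together with a positive visual image hit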;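 further: compound added about 3h40 before a 20 min TNFalpha stimulation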;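 on inhibition: signal is the nuclear over cytoplasmic p65 intensity ratio per well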). To be noted: HUVEC TNFa-induced p65 nuclear translocation; cell count: measured here: nuclei count (cytotoxicity indicator), at 2.08 µM; inhibition: at 2 µM, stronger effect = higher value, 0% TNFa-plus-vehicle, 100% no-TNFa wells.
A short description of experiment [2]: reduction of polyQ htt aggregates in cells – imaging, exon1htt(103Q)mCFP cells, high-content imaging, primary screen (AID 483;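 active means visual image review flags a hit and inhibition of aggregation exceeds 20%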;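 further: compound exposure lasted 3 days before fixation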;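 on nuclei count: percent of the per-plate median nuclei count of sample wells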). To be noted: exon1htt(103Q)mCFP cell line, aggregate imaging, at 2 µM; inhibition of aggregation: stronger effect = higher value; nuclei count: measured here: cell count, toxicity.
Experiment [3] is described as follows: endothelial E-selectin expression blockers – imaging, HUVEC, immunofluorescence, MLSMR starter and 10KST1 sets, primary screen (AID 487;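 active means visually confirmed hit in the image check and inhibition above 20%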;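 on inhibition: signal is fraction of cell area covered by stained E-selectin grains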;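 on nuclei count: 100% = median nuclei count of all wells on the same plate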). Conditions: HUVEC TNFalpha-induced E-selectin immunofluorescence imaging, at 2 µM; inhibition: stronger effect = higher value; nuclei count: measured here: cell number, toxicity.
In experiment [4] the target is Voltage-gated potassium channel subunit beta-2 (Rattus norvegicus) (UniProt P62483). Briefly: inhibitors of rat Kvbeta2 reductase activity – biochemical, NADPH fluorescence, primary screen (AID 622;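 active means fluorescence slope higher than the sample average by over 3 SD, cut at about -0.22 in these data, passing the limit was not always enough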;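 further: slope of raw intensity against log time taken from 70 to 1610 s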). To be noted: recombinant KvBeta, 4-cyanobenzaldehyde reduction, at 10 µM, stronger effect = higher value.
Voltage-gated potassium channel subunit beta-2 (Rattus norvegicus), sequence (P62483 whole entry, looked up): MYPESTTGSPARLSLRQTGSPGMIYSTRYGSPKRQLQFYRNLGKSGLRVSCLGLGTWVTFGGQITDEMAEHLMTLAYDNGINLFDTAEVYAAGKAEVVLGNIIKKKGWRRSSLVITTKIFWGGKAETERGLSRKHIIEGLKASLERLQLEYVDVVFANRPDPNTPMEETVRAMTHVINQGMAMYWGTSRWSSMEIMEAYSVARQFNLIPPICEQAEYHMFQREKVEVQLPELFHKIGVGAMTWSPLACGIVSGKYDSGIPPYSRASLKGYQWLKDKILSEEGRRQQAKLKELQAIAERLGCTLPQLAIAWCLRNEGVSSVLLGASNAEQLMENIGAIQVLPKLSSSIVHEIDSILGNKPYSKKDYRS
Experiment [5] has the same target. Description: enhancers of rat Kvbeta2 NADPH turnover – biochemical, NADPH fluorescence, primary screen (AID 623;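 active means NADPH fluorescence slope more negative than the mean of all samples by about 3 SD, 99.7% confidence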;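 further: fluorescence intensity change per second fitted from 20 to 320 s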). Conditions: Recombinant KvBeta, NADPH fluorescence decrease slope, 10 min; at 10 µM; stronger effect = lower value.
Experiment [6] has as its target Alpha-2C adrenergic receptor (Homo sapiens) (UniProt P18825). Briefly: compounds altering alpha2C-coupled GIRK flux – cell-based, HEK293 alpha2C/GIRK1/2, thallium flux, primary screen (AID 624;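 active means fluorescence slope after compound addition differing from the mean of all screened samples at 99.7% confidence, in either direction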;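 further: slope of fluorescence ratio to pre-addition baseline per second over 15 to 24 s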). Conditions: thallium flux BTC fluorescence, at 10 µM, actives lie on both sides.
Experiment [7] in a line: inhibitors of larval lipid processing in zebrafish, primary screen, whole organism, PED6 fluorescence, gall bladder and intestine (AID 686;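 active means a full or partial loss of lipid-probe fluorescence in the fish gall bladder, intestine or both, judged by eye; inactive means no fluorescence loss, or compound toxic to the fish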;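 further: larvae 5 to 7 days old with five fish per well; signal comes from phospholipase A2 cleavage of quenched PED6 carried via bile; overnight exposure to compound and PED6 before scoring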). To be noted: Zebrafish larvae PED6 lipid processing, fluorescence scoring; screened at 20 µM (by protocol). The gist of the method:
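System: live zebrafish larvae aged 5-7 days, whole organism; measure: graded gall bladder and intestinal fluorescence inhibition per well; incubation: overnight exposure; reagent: ingested quenched lipid PED6 at 100 nM; signal: By-eye fluorescence microscopy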

The nature of experiment [8]: blockers of RIG-like receptor reporter activation – cell-based, Sendai virus stimulus, luciferase, 10K MLSCN set, TLR/RLR signaling modifier project, primary screen (AID 602276).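 Further: firefly luciferase from ISG56 promoter only with Renilla not read in this screen; 0% = Sendai virus plus DMSO and 100% = medium plus DMSO without virus.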 Conditions: HEK293 RL24 IRF3 luciferase reporter, at 10 µM, stronger effect = higher value. A general note: In a reporter assay the amount or activity of a reporter protein is the signal.
Experiment [9] in a line: TLR3 IRF3 reporter activation blockers – cell-based, poly I:C stimulus, luciferase, 10K MLSCN set, primary screen (AID 602277;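 active means inhibition of the reporter signal at or above 50%; inactive means inhibition below 50%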). Conditions: HEK293-TLR3 RL24 IRF3 luciferase reporter, at 10 µM, stronger effect = higher value.

Alpha-2C adrenergic receptor (Homo sapiens), sequence (P18825 whole entry, looked up): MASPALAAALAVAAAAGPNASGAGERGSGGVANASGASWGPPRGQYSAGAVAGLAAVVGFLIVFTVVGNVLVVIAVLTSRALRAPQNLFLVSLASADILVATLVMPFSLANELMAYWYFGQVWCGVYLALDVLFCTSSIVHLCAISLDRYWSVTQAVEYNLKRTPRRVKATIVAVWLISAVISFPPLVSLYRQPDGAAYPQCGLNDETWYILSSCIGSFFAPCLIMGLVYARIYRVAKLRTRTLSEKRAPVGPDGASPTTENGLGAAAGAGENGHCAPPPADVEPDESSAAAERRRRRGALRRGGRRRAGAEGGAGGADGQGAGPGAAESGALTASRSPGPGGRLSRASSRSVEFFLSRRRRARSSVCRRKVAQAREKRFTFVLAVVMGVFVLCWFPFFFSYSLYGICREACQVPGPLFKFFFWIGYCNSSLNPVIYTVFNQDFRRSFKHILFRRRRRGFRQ

In general, inhibition refers to the drop in the measured response relative to a control, in per cent. For the molecule `Cc1ccc(S(=O)(=O)N2CCN(C(=O)N3CCOCC3)C2c2ccc(N(C)C)cc2)cc1` (stereo unspecified), the cell count in [1] turned out to be 377. Also, the inhibition was -0.5% (inactive) in experiment [1], -44.5% (inactive) in [3], 12.8% (inactive) in experiment [8] and 8.2% (inactive) in [9]. Also, the inhibition of aggregation in experiment [2] is 0.7% (inactive). Also, the nuclei count was 98% in [2] and 121% in experiment [3]. In experiment [4], the fluorescence slope is -0.419 (inactive). In addition, the NADPH fluorescence slope in experiment [5] was -5.2e-05 (inactive). For the same molecule, in [6], the slope was 0.00452 (inactive). For the same molecule, the molecule was classed as inactive in experiment [7].

As to `COc1ccc(Cl)cc1N1CCN(CCNC(=O)Nc2ccccc2C)CC1`, the cell count in [1] is 353. Besides, the inhibition in [1] was 0.6% (inactive); in [3], -3.8% (inactive); in experiment [8], 21.9% (inactive); in [9] it was 8.13% (inactive). Also, in experiment [2], the inhibition of aggregation was -3.4% (inactive). Besides, the nuclei count in experiment [2] was determined as 108%; in [3], 111%. The fluorescence slope in experiment [4] was -0.452 (inactive). Moreover, the NADPH fluorescence slope in experiment [5] is -1.3e-05 (inactive). In experiment [6], the slope is 0.00435 (inactive). Also, the call in experiment [7] was inactive.

In the case of `O=C(CN(CC1CCCO1)S(=O)(=O)c1ccc(S(=O)(=O)NC2CC2)cc1)Nc1ccccc1` (stereo unspecified), the cell count in experiment [1] is 502. Moreover, the inhibition was -15.8% (inactive) in experiment [1], 12.1% (inactive) in experiment [3], 7.42% (inactive) in experiment [8] and 7.34% (inactive) in experiment [9]. In addition, the inhibition of aggregation in [2] was 17.8% (inactive). In addition, the nuclei count in experiment [2] worked out at 83.4%; in [3] it was 96.1%. In experiment [4], the fluorescence slope was -0.384 (inactive). In [5], the NADPH fluorescence slope was -4.7e-05 (inactive). Further, the slope in experiment [6] is 0.00436 (inactive). Besides, in experiment [7], the result was inactive.

For `COc1ccc(-c2nsc(SCC(=O)Nc3cc(C)on3)n2)cc1`, the cell count in experiment [1] stood at 245. The inhibition in experiment [1] is -7% (inactive); in [3] it was 50.5% (inactive); in [8], 21.4% (inactive); in experiment [9], 17.9% (inactive). Moreover, the inhibition of aggregation in experiment [2] is 14.4% (inactive). Also, the nuclei count in experiment [2] came out at 84.3%; in experiment [3], 64.4%. The fluorescence slope in experiment [4] was -0.396 (inactive). Also, in [5], the NADPH fluorescence slope was -2.2e-07 (inactive). Also, the slope in [6] was 0.0058 (inactive). Also, the molecule was classed as inactive in experiment [7].

Take `CCc1nnc(NC(=O)CSc2nnc(-c3ccccc3OC)n2-c2ccccc2)s1`: the cell count in [1] turned out to be 276. In addition, the inhibition in experiment [1] was -6.9% (inactive); in [3] it was -163% (inactive); in [8] it was 11.4% (inactive); in experiment [9], 8.06% (inactive). In addition, the inhibition of aggregation in experiment [2] was 14.1% (inactive). For the same molecule, the nuclei count turned out to be 146% in [2] and 128% in experiment [3]. For the same molecule, the fluorescence slope in experiment [4] is -0.396 (inactive). In experiment [5], the NADPH fluorescence slope was -7.8e-05 (inactive). In addition, the slope in experiment [6] was 0.00574 (inactive). Besides, the outcome in experiment [7] was inactive.

With `O=C(Nc1cccnc1)Nc1ccc(F)c(Cl)c1`, the cell count in [1] was found to be 347. Also, the inhibition in experiment [1] is 11.8% (inactive); in [3] it was -15.8% (inactive); in experiment [8], -39.2% (inactive); in [9] it was -103% (inactive). In addition, the inhibition of aggregation in experiment [2] was -11.4% (inactive). Besides, the nuclei count in experiment [2] is 94.2%; in experiment [3], 107%. In addition, the fluorescence slope in [4] was -0.517 (inactive). In experiment [5], the NADPH fluorescence slope was 1.7e-05 (inactive). Moreover, in experiment [6], the slope is 0.00552 (inactive). Moreover, the outcome in experiment [7] was “inactive; toxic”.

Consider `Cc1ccc2c(c1C)NC(C(=O)O)C1CC=CC21` (stereo unspecified), for which the cell count in [1] is 371. In addition, the inhibition was 1.6% (inactive) in experiment [1], -11.4% (inactive) in experiment [3], 13.7% (inactive) in experiment [8] and 18.5% (inactive) in experiment [9]. Further, the inhibition of aggregation in experiment [2] was -10.5% (inactive). Further, the results for the nuclei count in experiment [2] and in [3] were 77.6% and 114%, respectively. Also, the fluorescence slope in experiment [4] is -0.373 (inactive). In addition, the NADPH fluorescence slope in experiment [5] was -2.5e-05 (inactive). The slope in experiment [6] was 0.00434 (inactive). Moreover, the molecule was classed as inactive in experiment [7].

Take `COc1cc(CO)cc(-c2cc(CO)cc(OC)c2OC)c1OC`: the cell count in [1] was 547. Also, the inhibition was 3.5% (inactive) in [1], 49.8% (inactive) in experiment [3], 11.3% (inactive) in experiment [8] and 15.6% (inactive) in experiment [9]. Further, in experiment [2], the inhibition of aggregation is 19.5% (inactive). The nuclei count turned out to be 76.2% in experiment [2] and 60.6% in [3]. Also, the fluorescence slope in [4] is -0.367 (inactive). For the same molecule, in [5], the NADPH fluorescence slope is -5.9e-05 (inactive). Further, the slope in experiment [6] is 0.00523 (inactive). Also, the molecule was called inactive in experiment [7].

As to `CCOc1ccccc1C(=O)Nn1c(C2CCC2)nc2ccccc2c1=O`, the cell count in experiment [1] came to 292. For the same molecule, the inhibition in experiment [1] is -14% (inactive); in [3] it was -38.2% (inactive); in [8], 20.9% (inactive); in experiment [9], 37.7% (inactive). The inhibition of aggregation in [2] is -21.7% (inactive). Further, the values for the nuclei count in experiment [2] and in experiment [3] were 7.3% and 98.8%, respectively. For the same molecule, the fluorescence slope in [4] is -0.467 (inactive). The NADPH fluorescence slope in experiment [5] was -5.5e-05 (inactive). The slope in [6] was 0.00459 (inactive). Moreover, the molecule was called inactive in experiment [7].

For the molecule `CCOC(=O)C1CCN(CC(=O)Nc2c(C(=O)OC)[nH]c3ccc(Cl)cc23)CC1`, in experiment [1], the cell count worked out at 340. Besides, the inhibition is 4.8% (inactive) in experiment [1], -29.3% (inactive) in experiment [3], 8.17% (inactive) in experiment [8] and -16.2% (inactive) in experiment [9]. The inhibition of aggregation in [2] was -27.5% (inactive). For the same molecule, the values for the nuclei count in experiment [2] and in [3] were 104% and 107%, respectively. Besides, the fluorescence slope in experiment [4] was -0.383 (inactive). The NADPH fluorescence slope in [5] was -6.2e-05 (inactive). Besides, the slope in experiment [6] is 0.00328 (inactive). The result in experiment [7] was inactive.

For `Cc1nnc(SCCCn2c(N3CCCCC3)nc3c2c(=O)[nH]c(=O)n3C)s1`, the cell count in [1] stood at 382. For the same molecule, the inhibition in [1] was -2.4% (inactive); in [3], -64.9% (inactive); in [8], 8.32% (inactive); in experiment [9], 17.6% (inactive). Besides, the inhibition of aggregation in [2] is -17.5% (inactive). For the same molecule, the nuclei count in experiment [2] turned out to be 109%; in [3] it was 93.7%. Moreover, the fluorescence slope in [4] is -0.458 (inactive). Moreover, the NADPH fluorescence slope in experiment [5] is -1.1e-05 (inactive). Further, the slope in experiment [6] was 0.00412 (inactive). Also, the molecule was classed as inactive in experiment [7].

Take `Cc1c(Cl)cccc1NC(=O)CCN1CCCCCC1`: the cell count in [1] turned out to be 221. Also, the inhibition in experiment [1] is 14.6% (inactive); in experiment [3], -108% (inactive); in experiment [8], 13.4% (inactive); in [9] it was 20.3% (inactive). Further, the inhibition of aggregation in [2] is -8.7% (inactive). The nuclei count in experiment [2] was 90.4%; in experiment [3], 143%. In addition, the fluorescence slope in [4] was -0.414 (inactive). For the same molecule, the NADPH fluorescence slope in [5] was -3.3e-05 (inactive). For the same molecule, the slope in [6] was 0.00752 (inactive). Besides, the result in experiment [7] was inactive.

Turning to `O=C(O)CCC(=O)NC1CCCCC1NC(=O)CCC(=O)O` (stereo unspecified), the cell count in [1] is 488. The inhibition in experiment [1] is 4% (inactive); in [3], -189% (inactive); in [8] it was 5.12% (inactive); in [9], 3.98% (inactive). Moreover, the inhibition of aggregation in experiment [2] is -8.6% (inactive). Also, the values for the nuclei count in experiment [2] and in experiment [3] were 104% and 129%, respectively. For the same molecule, the fluorescence slope in [4] was -0.394 (inactive). The NADPH fluorescence slope in experiment [5] is -6.2e-05 (inactive). In addition, the slope in [6] was 0.00623 (inactive). Also, the molecule was classed as inactive in [7].
